# An excerpt weighted towards active compounds, which were near 1.3% of everything screened.
# sdo1 growth: sdo1-depleted yeast growth rescue | 140,000 tested, 0.21% active | z-score at 10 µM | S. cerevisiae sdo1-depleted JHY4D growth rescue, OD600 30 h; stronger effect = higher value; pdr5 snq2 efflux-pump mutant strain | AID 817;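 active = z-score above 3 at both the 24 hr and the 30 hr optical density reads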
# BB579 growth dn: yeast BB579 growth reduction in restrictive medium; S. cerevisiae BB579 growth, OD615, 48 h; inhibition, % at 10 µM; 140,000 tested, 0.51% active;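 active = inhibition above a set limit, 3 SD over the mean compound inhibition, cut at about 44% in these data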
#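 System: DeaD yeast strain BB579; buffer or medium: CSMM-D dextrose restrictive medium; technique: OD at 615 nm; schedule: 4 h cell preincubation, 48 h compound exposure, 30 °C humidified; doses: single 10 µM dose; controls: amphotericin B 10 µg/mL, positive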
# Yeast life ext: yeast lifespan extension; S. cerevisiae growth with nicotinamide, OD615; deaD strain in restrictive glucose medium; inhibition of the nicotinamide effect, % at 10 µM; 130,000 tested, 0.68% active; AID 775;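 active = inhibition above a set limit, placed 3 SD over the median of all compounds, cut at about 26% in these data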
#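 Assay system: DeaD-strain S. cerevisiae. Medium: CSMM-D glucose medium, restrictive. Reagent: nicotinamide, 1.5 mM, co-present with compound. Compound: 10 µM single point, 0.25% DMSO. Schedule: culture preincubation 4 h, compound exposure 48 h, both 30 °C. Detection: absorbance at 615 nm.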
# Efa HMGR inh: E. faecalis class II HMG-CoA reductase inhibition | purified E. faecalis HMGR, NADPH absorbance 340 nm kinetic | inhibition, % at 10 µM | 190,000 tested, 0.41% active;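 active = inhibition above a set limit, the median over all tested compounds plus 3 SD, cut at about 9.5% in these data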;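 note: enzyme runs in reverse so mevalonate oxidation gives rising NADPH absorbance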
# sdo1 rescue conf: SDO1-depleted yeast growth rescue confirmation | OD recovery (concentration not given with the values) | shares compounds with sdo1 growth | AID 949 | 440 tested, 44% active | S. cerevisiae JHY4D (SDO1-depleted) growth rescue, OD600, 30 h; stronger effect = higher value; efflux-deficient strain, SNQ2 and PDR5 mutated;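 active = yeast growth recovered at 30 hours, either rising with dose fitted slope above 0.001 or with average optical density gain above 0.07, some results past the limit were not filed as active; inactive = growth falling with dose or no effect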
# Hits are given with their value; . = inactive; / = no result given.
SMILES,sdo1 growth,BB579 growth dn,Yeast life ext,Efa HMGR inh,sdo1 rescue conf
C/C(C/C(C)=C1/SC(=S)NC1=O)=C1\SC(=S)NC1=O,/,/,/,.,/
CCOc1cc(C(=O)NCc2ccc(-c3nc4ccccc4o3)cc2)cc(OCC)c1OCC,.,.,.,.,.
COc1ccc(OCCNC(=O)/C=C/c2ccc([N+](=O)[O-])cc2)cc1,14.7,.,.,.,.
CCS(=O)(=O)NCCc1csc(-c2cccnc2)n1,.,.,.,.,/
COc1cccc(NC(=O)Nc2ccc3c(c2)nnn3C)c1,.,.,/,.,0.0788
Cc1cc(N2CCOCC2)nc(SCc2ccc(Cl)cc2Cl)n1,.,.,.,.,/
N=c1c2c3c(sc2ncn1CCN1CCOCC1)CCCCC3,11.4,.,.,.,.
CCOC(=O)c1sc(NC(=O)CSc2nccc(C)n2)c(C#N)c1C,.,.,.,.,/
Nc1cc(-c2ccc(Br)cc2)[nH]n1,5.4,.,.,.,0.0956
CCCCn1c(C)nc2c(=O)n(C)c(=O)[nH]c21,.,.,.,.,0.0739
COc1ccc2c(-c3cc4ccc(OCc5ccc(F)cc5)cc4oc3=O)cc(=O)oc2c1,16.3,.,.,.,.
CS(=O)(=O)N(CC(=O)NCc1ccncc1)c1cc(Cl)ccc1Cl,/,/,/,.,/
COc1ccc(-c2cc(=O)oc3cc(OCC(C)=O)ccc23)cc1,.,.,.,.,/
O=c1c(Cc2ccccc2)c(O)ccn1Cc1ccc2c(c1)OCO2,/,/,/,.,/
O=C1CN(C(=S)NC(=O)c2ccc(-c3ccccc3)cc2)CCN1,/,/,/,.,/
COc1ccc(-c2noc(CCC(=O)N(C)c3cccc(C)c3)n2)cc1,4.31,.,.,.,.
COc1nc(Cl)cn(-c2ccc(C)cc2)c1=O,.,.,.,.,/
CCOc1ccc(C(=O)NC(=S)NCc2cccnc2)cc1,.,.,.,.,0.105
Cn1c(Cl)c(/C=N/OC(=O)C2CC2)c2ccccc21,/,/,/,.,/
O=C(COC(=O)CCSc1ccccc1)NCc1ccc(F)cc1,/,/,/,.,/
Cc1onc(-c2c(F)cccc2Cl)c1C(=O)NC1CCSC1=O (centres undefined),4.99,.,.,.,.
CCCCOC(=O)C(C)Sc1n[nH]c(=O)[nH]c1=O (centres undefined),/,/,/,.,/
N/C(Cc1ccc(Cl)cc1Cl)=N\OC(=O)Cc1cccs1,.,.,.,.,/
Cc1c(C#N)c2ncn(CCCN(C)C)c(=O)c2n1-c1ccccc1,3.58,.,.,.,0.102
COc1cccc(Cn2c(Oc3ccccc3)nc3c2c(=O)n(C)c(=O)n3C)c1,.,.,.,.,/
SMILES,sdo1 growth,BB579 growth dn,Yeast life ext,Efa HMGR inh,sdo1 rescue conf
Cc1ccc(/C=C/C(=O)c2ccccc2)cc1,.,.,.,.,/
CCc1cc(=O)oc2cc(OC(C)C(=O)O)c(Cl)cc12 (centres undefined),3.07,.,.,.,0.0919
CCN(CC)S(=O)(=O)c1ccc(NC2c3ncccc3C(=O)N2Cc2ccccc2)cc1 (centres undefined),10.3,.,.,.,.
CCCCCc1ccc(-c2nnc(N)s2)cc1,/,/,/,.,/
CCOc1ccc(NC(=O)c2ccncc2)cc1,4.08,.,.,.,.
Cc1nnsc1C(=O)N/N=C/c1ccc(OC(F)(F)F)cc1,/,/,/,.,/
COc1cc(OC)cc(-c2nnc(SCC(=O)N3CCOCC3)o2)c1,3.66,.,.,.,0.0719
COc1ccc(-c2noc(CCC(=O)Nc3cccc(C)c3)n2)cc1,.,.,.,.,/
CN(CCOc1ccc(-c2ccn(S(=O)(=O)c3cccc4ccccc34)n2)cc1)c1ccccn1,.,.,.,.,/
COc1ccc(Oc2c(-c3ccc(O)cc3O)n[nH]c2C)cc1,.,.,.,.,/
CCc1ccc(S(=O)(=O)NCCc2csc(-c3cccnc3)n2)s1,4.36,.,.,.,.
CCCn1c2ccccc2c2cc(C(=O)O)ccc21,.,.,.,.,/
CCOC(=O)c1oc2ccccc2c1NC(=O)c1cccc(OC)c1OC,.,.,.,.,0.0947
COC(=O)c1c(C)[nH]c(C(=O)/C=C/c2ccccc2)c1C,.,.,.,.,/
CCOc1ncccc1C(=O)OCC(=O)Nc1ccc(-c2nc3ccc(C)cc3s2)cc1,.,.,.,.,.
O=C(Nc1ccc(F)cc1)C1CCCO1 (centres undefined),/,/,/,.,/
COC(=O)CN1C(c2ccccc2)=Nc2ccc(Cl)cc2C1c1ccccc1 (centres undefined),.,.,.,.,/
Cc1cc(C)c(CN2CCCC(CNC(=O)c3ccc(F)cc3)C2)c(-n2cccn2)c1 (centres undefined),/,/,/,.,/
CC(=O)Nc1nc(-c2ccc(Br)s2)cs1,.,.,.,.,/
CC(C(=O)NCCC1=CCCCC1)c1ccc([N+](=O)[O-])cc1 (centres undefined),/,/,/,.,/
Cc1cc(C)nc(Nc2ncc(O)n2-c2ccc(C)c(C)c2)n1,5.87,.,.,.,0.0769
COC(=O)c1c(C)[nH]c(C(=O)/C=C/c2cccc(Cl)c2)c1C,10.8,.,.,.,.
COC(=O)c1c(-c2ccccc2)csc1NC(=O)c1ccco1,.,.,.,.,/
COC(=O)c1ccc(C2c3c(oc4ccc(F)cc4c3=O)C(=O)N2CCO)cc1 (centres undefined),.,.,.,.,.
CCOC(=O)c1cccnc1SCC(=O)NC(C)CC (centres undefined),.,.,.,.,0.0902
SMILES,sdo1 growth,BB579 growth dn,Yeast life ext,Efa HMGR inh,sdo1 rescue conf
Oc1ccc(/C=N/NC(=S)NCCN2CCOCC2)c(O)c1,/,/,/,.,/
Cc1ccc(C(=O)NCC(=O)OCC(=O)c2ccc3c(c2)OCCO3)cc1C,3.06,.,.,.,.
COc1cccc(CC2CC(=O)N(CCc3ccc4c(c3)OCO4)C2=O)c1 (centres undefined),5.27,.,.,.,0.0879
N#Cc1c(-c2ccccc2)c(-c2ccccc2)nn(CC(=O)NNC(=O)Nc2ccc(Cl)c(Cl)c2)c1=O,.,.,.,.,/
Cc1ccc(-n2nnc3c(=O)n(CC(=O)NCc4ccco4)cnc32)cc1,.,.,.,.,/
CCc1ccc(S(=O)(=O)NCCc2csc(-c3ccccc3)n2)s1,4.3,.,.,.,.
COc1ccc(C(O)c2nc3ccccc3s2)cc1 (centres undefined),10.2,.,.,.,.
C=CCN=C(C)C1=C(O)C(C)OC1=O (centres undefined),14.2,.,.,.,0.0967
Cc1ccc(N2C(=O)C3N=NN(CC(=O)N4N=C(c5ccccc5)CC4c4ccccc4)C3C2=O)cc1 (centres undefined),/,/,/,.,/
COCCNC(=S)NNc1ccccc1[N+](=O)[O-],/,/,/,.,/

# High-throughput results: PubChem, several laboratories
